The species entered for assay [1] is Rattus norvegicus. Put plainly: Inhibitory effect on production of active oxygen species by rat peritoneal exudate macrophages. The format is functional. Also noted: concentration or dose not given beside the values. In a few lines: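 Peritoneal exudate macrophages harvested 3 days after ip liquid paraffin (male Wistar rats), >90% viable. Assay: 125 mM sodium phosphate pH 6.5, 0.08 mM EDTA, 1.2 U LDH, 0.32 mM NADH, (2–3) × 10^6 cells, compound in DMF, 1 × 10^-4 M. Started with NADH.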

The species named for assay [2] is Rattus norvegicus. Put plainly: Inhibition of lipid peroxidation in rat liver microsomes. The format is functional. More on the design: concentration or dose not given beside the values. The settings on record: dose or concentration not given here. In a few lines:
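Wistar rat liver microsomes (2.0 mg protein) in 83.5 mM KCl, 37.2 mM Tris-HCl pH 7.4 with 1 mM ADP, 10 µM FeCl3, 0.02 mM NADPH; compound added in DMF, tested at 10^-5 M. 37 °C, 20 min. Malondialdehyde measured by thiobarbituric acid method, A532; % inhibition, mean ± SD, n = 3–6.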

The test system of assay [3] is Rattus norvegicus. Put plainly: Effect (10 mg/kg, iv) on coronary reperfusion-induced arrhythmias was assessed in anesthetized rats.(Intervals of ventricular tachycardia (VT)+ventricular fibrillation (VF) within 600 s. The format is functional, Cardiac ventricle.
Assay [4] concerns Rattus norvegicus. Put plainly: Effect (10 mg/kg, iv) on coronary reperfusion-induced arrhythmias was assessed in anesthetized rats.(Intervals of ventricular tachycardia (VT)+ventricular fibrillation (VF) within 600 s. The assay is classed as functional, Cardiac ventricle.
The species entered for assay [5] is Cavia porcellus. Put plainly: Inhibitory activity on atrial rate in isolated Guinea pig right atrea at 0.03 mg/mL concentration. The format is functional, Cardiac atrium. In a few lines: (§1)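 Right atria from male Hartley guinea pigs (450–550 g), loaded at 0.5 g, in Tyrode's solution at 37 °C gassed with 95% O2/5% CO2. Equilibrated at least 30 min until rate stable within 5 beats/min; spontaneous rate and contractile force recorded on polygraph after compound addition.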

The species named for assay [6] is Cavia porcellus. Put plainly: Inhibitory activity on atrial contractility in isolated Guinea pig right atrea at 0.03 mg/mL concentration p<0.05. The format is functional, Cardiac atrium. A digest of the protocol: as §1
For assay [7], the species on record is Cavia porcellus. Put plainly: Inhibitory activity on atrial contractility in isolated Guinea pig right atrea at 0.1 mg/mL concentration p<0.05. The format is functional, Cardiac atrium. In a few lines: as §1
For assay [8], the species on record is Cavia porcellus. Put plainly: Inhibitory activity on atrial contractility in isolated Guinea pig right atrea at 0.3 mg/mL concentration. The assay is classed as functional, Cardiac atrium. In a few lines:
as §1

For assay [9], the species on record is Cavia porcellus. Put plainly: Inhibitory activity on atrial rate in isolated Guinea pig right atrea at 0.3 mg/mL concentration. The assay is classed as functional, Cardiac atrium. A digest of the protocol: as §1
For assay [10], the species on record is Cavia porcellus. Put plainly: Inhibitory activity on atrial rate in isolated Guinea pig right atrea at 0.1 mg/mL concentration. The assay is classed as functional, Cardiac atrium. In a few lines: as §1
Assay [11] concerns Rattus norvegicus. Put plainly: Effect (30 mg/kg, iv) on coronary reperfusion-induced arrhythmias was assessed in anesthetized rats. (Intervals of ventricular tachycardia (VT)+ventricular fibrillation (VF) within 600 s. The format is functional, Cardiac ventricle.

With `CCCCCCCCCCCCOC1=C(O)C(=O)OC1C(O)CO` (stereo not drawn), the Inhibition (as a rule, the drop in the measured response relative to a control, in per cent) in the assay filed under Rattus norvegicus [1] came to 38.7%. Besides, the inhibition – broadly, the share of the control response that was lost under treatment – in the assay listed under Rattus norvegicus [2] amounted to 91%. Also, the Arrhythmias times with Rattus norvegicus [3] was found to be 49.

As to `CCCCCCCCc1ccc(C(=O)COC2=C(O)C(=O)OC2C(O)CO)cc1` (stereo not drawn), in the assay on Rattus norvegicus [4], the Arrhythmias times is 461. For the same molecule, the Inhibition is reported as -0.4% in the assay filed under Cavia porcellus [5]; 15.8% in the assay listed under Cavia porcellus [6]; 33.5% in the assay listed under Cavia porcellus [7]; 45% in the assay listed under Cavia porcellus [8]; 0.3% in the assay listed under Cavia porcellus [9]; -0.9% in the assay filed under Cavia porcellus [10]. In the assay filed under Rattus norvegicus [2], the inhibition came out at 88%.

`CCOC1=C(O)C(=O)OC1C(O)CO` (stereo not drawn): the Arrhythmias times in the assay with Rattus norvegicus [11] was 591. The inhibition in the assay listed under Rattus norvegicus [2] is 2%.

For the origin of these results see ChEMBL document CHEMBL1125458, “3-O-alkylascorbic acids as free radical quenchers. 3. Protective effect on coronary occlusion-reperfusion induced arrhythmias in anesthetized rats” (1992).
